# Data: ChEMBL document CHEMBL4689842, “EUbOPEN Chemogenomics Library wave 1” (2021)
# System: Fibroblast
# Experiment: Multiplex assay against human fibroblast
# Assay type: toxicity, cell-based
# Summary of the method: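 With compound added, live cells were imaged on a CQ1 microscope at 37°C and 5% CO2; staining with Hoechst33342, BioTracker Green Microtubule Cytoskeleton Dye, MitoTracker Red and Annexin V Alexa Fluor 680 had been done at seeding. The CellPathfinder machine-learning gating scheme split cells into Hoechst high-intensity objects or normal cells, normal cells into healthy, pyknosed or fragmented nuclei, and pyknosed cells into mitotic or apoptotic. The tubulin, mitochondrial-mass and membrane-permeability phenotypes are per cents of healthy-nucleus cells.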
# [1] = 12 h, 1 µM, compound concentration 1 uM, replicate 1
# [2] = 12 h, 1 µM, compound concentration 1 uM, replicate 2
# [3] = 12 h, 10 µM, compound concentration 10 uM, replicate 1
# [4] = 12 h, 10 µM, compound concentration 10 uM, replicate 2
# [5] = 24 h, 1 µM, compound concentration 1 uM, replicate 1
# [6] = 24 h, 1 µM, compound concentration 1 uM, replicate 2
# [7] = 24 h, 10 µM, compound concentration 10 uM, replicate 1
# [8] = 24 h, 10 µM, compound concentration 10 uM, replicate 2
# [9] = 48 h, 1 µM, compound concentration 1 uM, replicate 1
# [10] = 48 h, 1 µM, compound concentration 1 uM, replicate 2
# [11] = 48 h, 10 µM, compound concentration 10 uM, replicate 1
# [12] = 48 h, 10 µM, compound concentration 10 uM, replicate 2
smiles,measurement,setting,value
COC(=O)C1=C(C)NC(C)=C(C(=O)OCCCN2CCC(c3ccccc3)(c3ccccc3)CC2)[C@H]1c1cccc([N+](=O)[O-])c1 [NIGULDIPINE],Population Apoptotic (%),[1],65%
same,Population Fragmented Nuclei (%),[1],17%
same,Population Healthy Nuclei (%),[1],45%
same,Population Hoechst High Intensity Objects (%),[1],12%
same,Population Membrane Permeable-Phenotype (%),[1],2%
same,Population Mitochondria Different-Phenotype (%),[1],85%
same,Population Mitotic Cells (%),[1],34%
same,Population Normal (%),[1],87%
same,Population Pyknosed Nuclei (%),[1],36%
same,Population Tubulin-Different-Phenotype (%),[1],100%
same,Total Cell Count,[1],99
same,Population Apoptotic (%),[2],91%
same,Population Fragmented Nuclei (%),[2],6%
same,Population Healthy Nuclei (%),[2],78%
same,Population Hoechst High Intensity Objects (%),[2],9%
same,Population Membrane Permeable-Phenotype (%),[2],66%
same,Population Mitochondria Different-Phenotype (%),[2],100%
same,Population Mitotic Cells (%),[2],8%
same,Population Normal (%),[2],90%
same,Population Pyknosed Nuclei (%),[2],15%
same,Total Cell Count,[2],945
same,Population Apoptotic (%),[3],65%
same,Population Fragmented Nuclei (%),[3],19%
same,Population Healthy Nuclei (%),[3],10%
same,Population Hoechst High Intensity Objects (%),[3],16%
same,Population Membrane Permeable-Phenotype (%),[3],63%
same,Population Mitochondria Different-Phenotype (%),[3],18%
same,Population Mitotic Cells (%),[3],34%
same,Population Normal (%),[3],83%
same,Population Pyknosed Nuclei (%),[3],69%
same,Population Tubulin-Different-Phenotype (%),[3],72%
same,Total Cell Count,[3],124
same,Population Apoptotic (%),[4],76%
same,Population Fragmented Nuclei (%),[4],67%
same,Population Healthy Nuclei (%),[4],3%
same,Population Hoechst High Intensity Objects (%),[4],12%
same,Population Membrane Permeable-Phenotype (%),[4],100%
same,Population Mitochondria Different-Phenotype (%),[4],50%
same,Population Mitotic Cells (%),[4],23%
same,Population Normal (%),[4],87%
same,Population Pyknosed Nuclei (%),[4],29%
same,Population Tubulin-Different-Phenotype (%),[4],100%
same,Total Cell Count,[4],87
same,Population Apoptotic (%),[5],76%
same,Population Fragmented Nuclei (%),[5],25%
same,Population Healthy Nuclei (%),[5],53%
same,Population Hoechst High Intensity Objects (%),[5],13%
same,Population Membrane Permeable-Phenotype (%),[5],7%
same,Population Mitochondria Different-Phenotype (%),[5],85%
same,Population Mitotic Cells (%),[5],23%
same,Population Normal (%),[5],86%
same,Population Pyknosed Nuclei (%),[5],20%
same,Population Tubulin-Different-Phenotype (%),[5],90%
same,Total Cell Count,[5],117
same,Population Apoptotic (%),[6],77%
same,Population Fragmented Nuclei (%),[6],7%
same,Population Healthy Nuclei (%),[6],65%
same,Population Hoechst High Intensity Objects (%),[6],5%
same,Population Membrane Permeable-Phenotype (%),[6],96%
same,Population Mitochondria Different-Phenotype (%),[6],100%
same,Population Mitotic Cells (%),[6],22%
same,Population Normal (%),[6],94%
same,Population Pyknosed Nuclei (%),[6],27%
same,Population Tubulin-Different-Phenotype (%),[6],100%
same,Total Cell Count,[6],948
same,Population Apoptotic (%),[7],79%
same,Population Fragmented Nuclei (%),[7],29%
same,Population Healthy Nuclei (%),[7],10%
same,Population Hoechst High Intensity Objects (%),[7],22%
same,Population Membrane Permeable-Phenotype (%),[7],27%
same,Population Mitochondria Different-Phenotype (%),[7],27%
same,Population Mitotic Cells (%),[7],20%
same,Population Normal (%),[7],77%
same,Population Pyknosed Nuclei (%),[7],59%
same,Population Tubulin-Different-Phenotype (%),[7],54%
same,Total Cell Count,[7],135
same,Population Apoptotic (%),[8],100%
same,Population Fragmented Nuclei (%),[8],40%
same,Population Healthy Nuclei (%),[8],25%
same,Population Hoechst High Intensity Objects (%),[8],11%
same,Population Membrane Permeable-Phenotype (%),[8],100%
same,Population Mitochondria Different-Phenotype (%),[8],100%
same,Population Mitotic Cells (%),[8],0%
same,Population Normal (%),[8],88%
same,Population Pyknosed Nuclei (%),[8],33%
same,Population Tubulin-Different-Phenotype (%),[8],100%
same,Total Cell Count,[8],85
same,Population Apoptotic (%),[9],80%
same,Population Fragmented Nuclei (%),[9],47%
same,Population Healthy Nuclei (%),[9],44%
same,Population Hoechst High Intensity Objects (%),[9],11%
same,Population Membrane Permeable-Phenotype (%),[9],1%
same,Population Mitochondria Different-Phenotype (%),[9],70%
same,Population Mitotic Cells (%),[9],20%
same,Population Normal (%),[9],88%
same,Population Pyknosed Nuclei (%),[9],7%
same,Population Tubulin-Different-Phenotype (%),[9],80%
same,Total Cell Count,[9],143
same,Population Apoptotic (%),[10],0%
same,Population Fragmented Nuclei (%),[10],61%
same,Population Healthy Nuclei (%),[10],38%
same,Population Hoechst High Intensity Objects (%),[10],21%
same,Population Membrane Permeable-Phenotype (%),[10],0%
same,Population Mitochondria Different-Phenotype (%),[10],71%
same,Population Mitotic Cells (%),[10],0%
same,Population Normal (%),[10],78%
same,Population Pyknosed Nuclei (%),[10],0%
same,Population Tubulin-Different-Phenotype (%),[10],86%
same,Total Cell Count,[10],126
same,Population Apoptotic (%),[11],82%
same,Population Fragmented Nuclei (%),[11],48%
same,Population Healthy Nuclei (%),[11],22%
same,Population Hoechst High Intensity Objects (%),[11],28%
same,Population Membrane Permeable-Phenotype (%),[11],31%
same,Population Mitochondria Different-Phenotype (%),[11],22%
same,Population Mitotic Cells (%),[11],17%
same,Population Normal (%),[11],71%
same,Population Pyknosed Nuclei (%),[11],29%
same,Population Tubulin-Different-Phenotype (%),[11],27%
same,Total Cell Count,[11],138
same,Population Apoptotic (%),[12],90%
same,Population Fragmented Nuclei (%),[12],68%
same,Population Healthy Nuclei (%),[12],17%
same,Population Hoechst High Intensity Objects (%),[12],31%
same,Population Membrane Permeable-Phenotype (%),[12],57%
same,Population Mitochondria Different-Phenotype (%),[12],64%
same,Population Mitotic Cells (%),[12],9%
same,Population Normal (%),[12],68%
same,Population Pyknosed Nuclei (%),[12],13%
same,Population Tubulin-Different-Phenotype (%),[12],21%
same,Total Cell Count,[12],115
COc1cc(Nc2nccc(-c3cnn4nc(OC)ccc34)n2)cc(C(F)(F)F)c1,Population Apoptotic (%),[1],42%
same,Population Fragmented Nuclei (%),[1],22%
same,Population Healthy Nuclei (%),[1],47%
same,Population Hoechst High Intensity Objects (%),[1],21%
same,Population Membrane Permeable-Phenotype (%),[1],25%
same,Population Mitochondria Different-Phenotype (%),[1],6%
same,Population Mitotic Cells (%),[1],57%
same,Population Normal (%),[1],78%
same,Population Pyknosed Nuclei (%),[1],30%
same,Population Tubulin-Different-Phenotype (%),[1],43%
same,Total Cell Count,[1],87
same,Population Apoptotic (%),[2],50%
same,Population Fragmented Nuclei (%),[2],8%
same,Population Healthy Nuclei (%),[2],86%
same,Population Hoechst High Intensity Objects (%),[2],3%
same,Population Membrane Permeable-Phenotype (%),[2],2%
same,Population Mitochondria Different-Phenotype (%),[2],16%
same,Population Mitotic Cells (%),[2],50%
same,Population Normal (%),[2],96%
same,Population Pyknosed Nuclei (%),[2],5%
same,Population Tubulin-Different-Phenotype (%),[2],16%
same,Total Cell Count,[2],44
same,Population Apoptotic (%),[3],57%
same,Population Fragmented Nuclei (%),[3],66%
same,Population Healthy Nuclei (%),[3],15%
same,Population Hoechst High Intensity Objects (%),[3],48%
same,Population Membrane Permeable-Phenotype (%),[3],13%
same,Population Mitochondria Different-Phenotype (%),[3],13%
same,Population Mitotic Cells (%),[3],42%
same,Population Normal (%),[3],51%
same,Population Pyknosed Nuclei (%),[3],17%
same,Population Tubulin-Different-Phenotype (%),[3],47%
same,Total Cell Count,[3],283
same,Population Apoptotic (%),[4],33%
same,Population Fragmented Nuclei (%),[4],27%
same,Population Healthy Nuclei (%),[4],61%
same,Population Hoechst High Intensity Objects (%),[4],34%
same,Population Membrane Permeable-Phenotype (%),[4],3%
same,Population Mitochondria Different-Phenotype (%),[4],6%
same,Population Mitotic Cells (%),[4],66%
same,Population Normal (%),[4],65%
same,Population Pyknosed Nuclei (%),[4],11%
same,Population Tubulin-Different-Phenotype (%),[4],15%
same,Total Cell Count,[4],82
same,Population Apoptotic (%),[5],75%
same,Population Fragmented Nuclei (%),[5],22%
same,Population Healthy Nuclei (%),[5],50%
same,Population Hoechst High Intensity Objects (%),[5],19%
same,Population Membrane Permeable-Phenotype (%),[5],8%
same,Population Mitochondria Different-Phenotype (%),[5],10%
same,Population Mitotic Cells (%),[5],25%
same,Population Normal (%),[5],80%
same,Population Pyknosed Nuclei (%),[5],27%
same,Population Tubulin-Different-Phenotype (%),[5],32%
same,Total Cell Count,[5],92
same,Population Apoptotic (%),[6],45%
same,Population Fragmented Nuclei (%),[6],10%
same,Population Healthy Nuclei (%),[6],77%
same,Population Hoechst High Intensity Objects (%),[6],2%
same,Population Membrane Permeable-Phenotype (%),[6],4%
same,Population Mitotic Cells (%),[6],54%
same,Population Normal (%),[6],97%
same,Population Pyknosed Nuclei (%),[6],12%
same,Population Tubulin-Different-Phenotype (%),[6],19%
same,Total Cell Count,[6],43
same,Population Apoptotic (%),[7],46%
same,Population Fragmented Nuclei (%),[7],57%
same,Population Healthy Nuclei (%),[7],21%
same,Population Hoechst High Intensity Objects (%),[7],54%
same,Population Membrane Permeable-Phenotype (%),[7],23%
same,Population Mitochondria Different-Phenotype (%),[7],11%
same,Population Mitotic Cells (%),[7],53%
same,Population Normal (%),[7],45%
same,Population Pyknosed Nuclei (%),[7],21%
same,Population Tubulin-Different-Phenotype (%),[7],42%
same,Total Cell Count,[7],273
same,Population Apoptotic (%),[8],50%
same,Population Fragmented Nuclei (%),[8],26%
same,Population Healthy Nuclei (%),[8],56%
same,Population Hoechst High Intensity Objects (%),[8],29%
same,Population Membrane Permeable-Phenotype (%),[8],0%
same,Population Mitochondria Different-Phenotype (%),[8],23%
same,Population Mitotic Cells (%),[8],50%
same,Population Normal (%),[8],70%
same,Population Pyknosed Nuclei (%),[8],17%
same,Population Tubulin-Different-Phenotype (%),[8],11%
same,Total Cell Count,[8],90
same,Population Apoptotic (%),[9],64%
same,Population Fragmented Nuclei (%),[9],32%
same,Population Healthy Nuclei (%),[9],50%
same,Population Hoechst High Intensity Objects (%),[9],11%
same,Population Mitochondria Different-Phenotype (%),[9],0%
same,Population Mitotic Cells (%),[9],35%
same,Population Normal (%),[9],88%
same,Population Pyknosed Nuclei (%),[9],17%
same,Population Tubulin-Different-Phenotype (%),[9],21%
same,Total Cell Count,[9],92
same,Population Apoptotic (%),[10],66%
same,Population Fragmented Nuclei (%),[10],39%
same,Population Healthy Nuclei (%),[10],56%
same,Population Hoechst High Intensity Objects (%),[10],10%
same,Population Membrane Permeable-Phenotype (%),[10],17%
same,Population Mitochondria Different-Phenotype (%),[10],4%
same,Population Mitotic Cells (%),[10],33%
same,Population Normal (%),[10],89%
same,Population Pyknosed Nuclei (%),[10],4%
same,Population Tubulin-Different-Phenotype (%),[10],29%
same,Total Cell Count,[10],82
same,Population Apoptotic (%),[11],69%
same,Population Fragmented Nuclei (%),[11],69%
same,Population Healthy Nuclei (%),[11],21%
same,Population Hoechst High Intensity Objects (%),[11],51%
same,Population Membrane Permeable-Phenotype (%),[11],10%
same,Population Mitochondria Different-Phenotype (%),[11],6%
same,Population Mitotic Cells (%),[11],30%
same,Population Normal (%),[11],48%
same,Population Pyknosed Nuclei (%),[11],9%
same,Population Tubulin-Different-Phenotype (%),[11],56%
same,Total Cell Count,[11],291
same,Population Apoptotic (%),[12],50%
same,Population Fragmented Nuclei (%),[12],39%
same,Population Healthy Nuclei (%),[12],59%
same,Population Hoechst High Intensity Objects (%),[12],26%
same,Population Membrane Permeable-Phenotype (%),[12],4%
same,Population Mitochondria Different-Phenotype (%),[12],8%
same,Population Mitotic Cells (%),[12],50%
same,Population Normal (%),[12],73%
same,Population Pyknosed Nuclei (%),[12],1%
same,Population Tubulin-Different-Phenotype (%),[12],40%
same,Total Cell Count,[12],205
